# Experimental data reported in ChEMBL document CHEMBL1125539 (J Med Chem, 1992).
# Legend:
# [1] = Hypoxic selectivity was measured as product of concentration and exposure time needed to reduce cell survival to 10% of control using UV4 cells at 10e6 /mL in the clonogenic assay; type: functional, Cricetulus griseus
# Summary of the method: (§1)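 Magnetically stirred 10-mL suspensions of late-log UV4 cells (10^6/mL), gassed continuously with 5% CO2 in air or N2. Cells and drug in medium pre-equilibrated 60 min under that gas before mixing. Samples removed periodically up to 8 h for clonogenic survival. CT10 = concentration (μM) × time (h) for 10% survival; ratio = CT10(air)/CT10(N2), using concentrations giving similar kill rates.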
# Cricetulus griseus = species: Cricetulus griseus; test: Hypersensitivity factor was defined as the ratio of IC50(AA8) to IC50(UV4); type: functional
# [2] = Growth inhibition of aerobic chinese hamster ovary fibroblast UV4 cells using an exposure time of 18 hours; type: functional, cell-based; conditions: Cricetulus griseus, UV4, 18 h
# Summary of the method: (§2)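 Log-phase CHO monolayers in 96-well trays seeded at 200 (AA8; text prints "A48") or 300 (UV4) cells/well in Alpha MEM + 10% FCS, grown 24 h, then exposed aerobically 18 h to five 2-fold serial dilutions in duplicate.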
# [3] = CT10 ratio defined as ratio of CT10 (air) to that of CT10 (nitrogen)); type: functional; summary of the method: as §1
# [4] = Growth inhibition of aerobic chinese hamster ovary fibroblast AA8 cell line using an exposure time of 18 hours; type: functional, cell-based; conditions: Cricetulus griseus, CHO-AA8, 18 h; summary of the method: as §2
Structure (SMILES),CT10 [1],HF (Cricetulus griseus),IC50 [2],CT10 ratio [3],IC50 [4]
O=C(c1cc(N2CC2)c([N+](=O)[O-])cc1[N+](=O)[O-])N1CCOCC1,50 µM·h,330,2.7 µM,1.7 air/N2,690 µM
CN(C)CCNC(=O)c1cc([N+](=O)[O-])ccc1N(CCO)CCO,–,1.1,4000 µM,–,6700 µM
CN(C)CCNC(=O)c1cc(N(CCO)CCO)c([N+](=O)[O-])cc1[N+](=O)[O-],–,1.4,3100 µM,–,4110 µM
O=C(c1cc(N(CCCl)CCCl)c([N+](=O)[O-])cc1[N+](=O)[O-])N1CCOCC1,156 µM·h,23,12 µM,1.3 air/N2,260 µM
NC(=O)c1cc(N(CCO)CCO)c([N+](=O)[O-])cc1[N+](=O)[O-],>35000 µM·h,1.1,5900 µM,–,6200 µM
CN(C)CCNC(=O)c1cc([N+](=O)[O-])ccc1N(CCCl)CCCl,78 µM·h,40,5.7 µM,1.5 air/N2,208 µM
NC(=O)c1cc(N(CCCl)CCCl)c([N+](=O)[O-])cc1[N+](=O)[O-],2700 µM·h,6.8,108 µM,60 air/N2,470 µM
O=C(c1cc([N+](=O)[O-])ccc1N(CCO)CCO)N1CCOCC1,–,1.3,8400 µM,–,10400 µM
CN(C)CCNC(=O)c1cc(N(CCO)CCO)ccc1[N+](=O)[O-],11300 µM·h,1.6,8000 µM,0.95 air/N2,13200 µM
CN(C)CCNC(=O)c1cccc(N(CCCl)CCCl)c1,–,44,0.27 µM,–,11 µM
CN(C)CCNC(=O)c1cc(N(CCCl)CCCl)ccc1[N+](=O)[O-],465 µM·h,12,72 µM,2.3 air/N2,1140 µM
O=[N+]([O-])c1ccc(N(CCO)CCO)c([N+](=O)[O-])c1,–,0.9,280 µM,–,295 µM
O=C(c1cc([N+](=O)[O-])ccc1N(CCCl)CCCl)N1CCOCC1,2325 µM·h,> 7,68 µM,1.15 air/N2,> 500 µM
O=[N+]([O-])c1ccc(N(CCO)CCO)cc1,–,1.1,2950 µM,–,3200 µM
CN(C)CCNC(=O)c1cc(N(CCCl)CCCl)c([N+](=O)[O-])cc1[N+](=O)[O-],1080 µM·h,4.2,68 µM,70 air/N2,260 µM
O=C(c1cc(N(CCO)CCO)c([N+](=O)[O-])cc1[N+](=O)[O-])N1CCOCC1,–,1.1,2600 µM,–,2950 µM
O=C(c1cc(N(CCO)CCO)ccc1[N+](=O)[O-])N1CCOCC1,–,1,9200 µM,–,11200 µM
NC(=O)c1cc(N2CC2)c([N+](=O)[O-])cc1[N+](=O)[O-] [TRETAZICAR],–,50,11.7 µM,3.6 air/N2,560 µM
O=C(c1cc(N(CCCl)CCCl)ccc1[N+](=O)[O-])N1CCOCC1,450 µM·h,19,15 µM,1 air/N2,243 µM
